Shown are actives, neighbours in structure and some others; about 4.1% of the full set was active somewhere.
Kir21 inh: inhibitors of mouse Kir2.1 inward-rectifier potassium channel | Inward rectifier potassium channel 2 (Mus musculus), P35561 | HEK293-Kir2.1, FluxOR thallium flux fluorescence; hits give low values | B-score at 10 µM | actives 0.85% (n = 310,000) | AID 1672, 2009;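 active means fluorescence ratio B-score at or below minus 3 SD of library scores, with starting-brightness B-score within 2 SD, cut at about -4.2 in these data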;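 further: channel flux triggered by added potassium and thallium sulfate stimulus; B-score of peak minus minimum fluorescence over baseline after thallium stimulus; more negative B-score means stronger Kir2.1 block with less thallium influx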
Target sequence (P35561 whole entry, looked up): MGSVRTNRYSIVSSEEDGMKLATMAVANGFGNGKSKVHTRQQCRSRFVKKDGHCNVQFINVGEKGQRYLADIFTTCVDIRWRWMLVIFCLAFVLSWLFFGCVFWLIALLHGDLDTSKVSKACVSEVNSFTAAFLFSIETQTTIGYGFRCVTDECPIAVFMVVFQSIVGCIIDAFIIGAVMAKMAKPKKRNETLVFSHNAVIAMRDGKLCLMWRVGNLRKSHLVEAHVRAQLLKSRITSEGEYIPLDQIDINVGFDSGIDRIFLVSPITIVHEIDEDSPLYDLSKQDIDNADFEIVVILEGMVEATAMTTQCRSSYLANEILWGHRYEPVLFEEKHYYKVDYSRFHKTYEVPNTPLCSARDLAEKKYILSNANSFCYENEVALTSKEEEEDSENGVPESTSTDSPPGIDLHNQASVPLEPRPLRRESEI
MrgX1 antagonist: antagonists of human MrgX1 receptor, primary screen, HEK293 cells, Fluo-4 calcium flux. Mas-related G-protein coupled receptor member X1 (Homo sapiens), Q96LB2. BAM8-22 antagonism; hits give low values. B-score at 10 µM. actives 1.3% (n = 310,000). AID 588676, 2011;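 active means calcium-response B-score plate-corrected more than 3 library SD below zero, starting fluorescence within 5 deviations, no agonist response on first addition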;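 further: peak minus trough fluorescence over baseline after final BAM8-22 challenge near maximal dose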
RGS4 act: RGS4 potentiators or activators, primary screen, cell-based, HEK293 M3R inducible RGS4, calcium flux; carbachol calcium flux Fluo4; hits give low values; B-score at 10 µM; actives 0.92% (n = 310,000); AID 463111, 2010;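 active means B-score of the integrated calcium signal more than 4 SD below the library mean, with starting fluorescence not abnormally high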;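 further: negative B-score means reduced calcium response which marks RGS4 activation or potentiation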
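test system = M3R-expressing HEK293 line, RGS4 induced by doxycycline | probe or stimulus = carbachol at ECmax as muscarinic agonist stimulus | timing = dye loading 30 min 37 °C, buffer rest 30 min RT | signal = calcium dye Fluo4 fluorescence | evaluation = B score from integrated fluorescence ratio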
MrgX1 allo act: positive allosteric modulators of MrgX1, primary screen, HEK293 cells, Fluo-4 calcium flux | Mas-related G-protein coupled receptor member X1 (Homo sapiens), Q96LB2 | FDSS; hits give high values | B-score at 10 µM | actives 0.63% (n = 310,000);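 active means plate-corrected calcium response at least 3 library SD above typical, normal starting fluorescence, not activating the receptor alone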;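 further: compound read alongside a low EC10 to EC30 dose of BAM8-22 agonist; peak minus trough fluorescence over baseline measured at the second addition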
MrgX1 agonist: agonists of human MrgX1 receptor, primary screen, HEK293 cells, Fluo-4 calcium flux. AID 588627, 2011. B-score at 10 µM. actives 0.44% (n = 310,000). Mas-related G-protein coupled receptor member X1 (Homo sapiens), Q96LB2. Fluo-4 calcium fluorescence, agonist mode; hits give high values;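 active means calcium response B-score plate-corrected fluorescence ratio at least 3 library SD, with starting fluorescence B-score inside 5 SD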
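Test system: Stable human MrgX1 HEK293 cell line | Schedule: Overnight plating before 1 h dye loading | Read-out basis: Baseline-normalised fluorescence change ratio, B-scored | Detection: Kinetic calcium dye fluorescence, Fluo-4 NW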
RGS4 block: RGS4 inhibitors, primary screen, cell-based, HEK293 M3R inducible RGS4, calcium flux; Fluo-4 calcium flux; hits give high values; triggered by carbachol at its EC20; Regulator of G-protein signaling 4 (Homo sapiens), P49798; actives 0.45% (n = 310,000); B-score at 10 µM; AID 463165, 2010;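 active means B-score, a plate-corrected calcium signal, over three deviations above library mean, with baseline fluorescence within five deviations of library mean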;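 further: RGS4 expression induced by doxycycline in cells with stable M3 receptor; B-score is computed from the integrated fluorescence ratio over baseline after carbachol; higher B-score means a larger calcium signal and so more RGS4 inhibition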
Target sequence (P49798 whole entry, looked up): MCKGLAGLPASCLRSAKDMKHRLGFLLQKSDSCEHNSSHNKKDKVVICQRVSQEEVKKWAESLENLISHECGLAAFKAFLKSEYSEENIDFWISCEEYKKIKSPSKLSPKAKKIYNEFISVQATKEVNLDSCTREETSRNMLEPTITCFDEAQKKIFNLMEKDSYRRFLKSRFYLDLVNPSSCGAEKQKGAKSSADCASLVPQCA
RGS4 block valid: enhanced carbachol calcium response, M3R/RGS4 cells, RGS4 inhibitor project, cell-based, validation screen, HEK293 M3R/RGS4, calcium flux | shares compounds with RGS4 block | carbachol calcium Fluo-4 fluorescence; carbachol added at its EC20; 0 = buffer wells, 100 = carbachol control | calcium response, % at 10 µM | actives 65% (n = 1,700) | AID 492999, 2010;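 active means duplicate-averaged calcium response above the buffer-only control mean plus 5 SD of those controls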;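 further: integrated fluorescence ratio F max minus min over baseline F0; higher response in RGS4-induced cells means RGS4 inhibition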
RGS4 uninduced: carbachol calcium response in non-induced M3R cells, confirmation, counter-screen for RGS4 inhibitor project, cell-based, HEK293 M3R; shares compounds with RGS4 block; actives 20% (n = 1,900); activity (percent), % at 10 µM; carbachol calcium Fluo-4; submaximal (EC20) carbachol stimulus; buffer wells 0%, carbachol control wells 100%; call rule not given here;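 further: RGS4 induction absent so cells express M3R without RGS4; higher means more calcium signal and flags a non-specific hit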
M3R basal Ca ctr: second RGS4 inhibitor counter-screen in uninduced cells lacking carbachol. shares compounds with RGS4 block. HEK293 M3R/RGS4 non-induced, Fluo-4 calcium, no carbachol; normalised: buffer wells 0%, carbachol wells 100%. calcium response (agonist-mode artifact), % at 10 µM. actives 22% (n = 1,900);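 active means duplicate-averaged calcium rise in uninduced cells above buffer wells' mean plus 5 SD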
Hits are given with their value; – = inactive; · = no result given.

SMILES	Kir21 inh	MrgX1 antagonist	RGS4 act	MrgX1 allo act	MrgX1 agonist	RGS4 block	RGS4 block valid	RGS4 uninduced	M3R basal Ca ctr
Cc1ccc(/C=C(\NC(=O)c2ccc(C)cc2)c2nc(=S)[nH][nH]2)cc1	–	–	–	–	–	10.6	35.0%	43.5%	–
COc1ccc(NC(=O)/C(Cl)=C(/Cl)S(=O)(=O)Cc2ccccc2)cn1	-5	·	–	·	·	18	69%	48%	15%
O=C1Cc2ccccc2C(=O)N1c1ccccc1	–	–	–	–	–	5.6	5.0%	–	–
COc1cccc(Sc2cc(N3CCOCC3)nc(-c3ccccc3)n2)c1	–	–	–	–	–	8.8	34%	–	–
CCOC(=O)c1[nH]c2ccccc2c1NC(=S)Nc1cc(C)ccc1C	–	–	–	–	–	–	·	·	·
CC1CCCN(Cc2c(O)ccc3c(=O)c(-c4nc5ccccc5s4)c(N)oc23)C1 (stereo unspecified)	–	–	–	–	–	5.05	16.0%	–	–
COc1ccc(CCN(C)C(=O)c2ccc(OCC(=O)N3CCOCC3)c(OC)c2)cc1OC	–	–	–	–	–	–	·	·	·
O=C(NCCCNC(=O)c1c(F)cccc1F)c1c(F)cccc1F	–	–	–	–	–	–	·	·	·
O=C(Oc1cccc2cccnc12)c1ccc(Br)o1	–	–	–	–	–	4.7	42%	–	–
Cc1nc(NC(=O)c2ccco2)sc1C(=O)Nc1ccc(Br)cc1	–	–	–	–	–	–	·	·	·
COc1cc(/C=N/N=C2/C(=O)Nc3ccccc32)cc(OC)c1O	–	–	–	–	–	–	·	·	·
CCc1ccccc1-n1ncc(C(=O)Nc2ccccc2OC)c1C	–	–	–	–	–	7.4	–	–	32%
CCOC(=O)c1ccc(N2C(=O)c3n[nH]c(-c4ccco4)c3C2c2ccc([N+](=O)[O-])cc2)cc1 (stereo unspecified)	–	–	–	–	–	–	–	–	–
COc1ccc(Cl)cc1N1C(=O)c2cccnc2C1=O	–	–	–	–	–	–	·	·	·
O=C(Nc1ccccc1C(=O)N1CCCC1)C1COc2ccccc2O1 (stereo unspecified)	–	–	–	–	–	–	·	·	·
CCn1c(SCC(=O)Nc2ccc3c(c2)OCCO3)nnc1-c1ccco1	–	–	–	–	–	–	·	·	·
N#Cc1c(N2C(=O)Nc3ccccc3N2O)sc2c1CCCCCC2	–	–	–	–	–	5.2	16%	42%	–
CC(C)C(CCNC1CCN(C)CC1)c1ccc(Cl)cc1 (stereo unspecified)	–	–	–	–	–	–	·	·	·
CC1(C)CC(=O)c2sc(NC(=O)CCS(=O)(=O)c3ccccc3)nc2C1	–	–	–	–	–	4.7	7.5%	–	–
CCc1ccc2[nH]c(=O)c(CN(Cc3ccccc3OC)Cc3nnnn3Cc3ccco3)cc2c1	–	–	–	–	–	–	–	–	18%
NS(=O)(=O)c1cccc(NC(=O)COC(=O)c2cc(-c3ccc(Cl)cc3)nc3ccccc23)c1	–	–	–	–	–	5.6	14%	–	–
C=CCSc1nc2ccccc2n1C(=O)/C=C/c1ccc(OC)c(OC)c1	–	–	–	–	–	–	·	–	12%
Cc1ccc(S(=O)(=O)Nc2cccc(C(=O)N3CCN(c4ccccc4O)CC3)c2)cc1F	–	–	–	–	–	–	·	·	·
CCn1c2ccccc2c2cc(C3C(C#N)=C(N)Oc4n[nH]c(COC)c43)ccc21 (stereo unspecified)	–	–	–	–	–	25	39%	34%	–
CSc1ccc(CN(C)CC(=O)NCc2ccccc2)cc1	–	–	–	–	–	–	·	·	·
SMILES	Kir21 inh	MrgX1 antagonist	RGS4 act	MrgX1 allo act	MrgX1 agonist	RGS4 block	RGS4 block valid	RGS4 uninduced	M3R basal Ca ctr
CCOC(=O)N1CCN(C(=O)C2CCCN(S(=O)(=O)c3ccc(OCC)cc3)C2)CC1 (stereo unspecified)	–	–	–	–	–	–	·	·	·
CC(C)c1nc(SCC(=O)Nc2ccc(C(=O)O)cc2)c2c3c(sc2n1)CCCC3	–	–	–	–	–	4.74	13.0%	–	–
Cc1ccccc1OCCNc1ccc(C(F)(F)F)cc1[N+](=O)[O-]	–	–	–	–	–	–	·	·	·
CCOC(=O)C(C)Sc1nc2c(c(=O)[nH]c(=O)n2C)n1C/C=C(/C)Cl (stereo unspecified)	–	–	–	–	–	–	·	·	·
COc1ccc(CCC(C)NCc2cc(OC)cc(OC)c2)cc1 (stereo unspecified)	–	–	–	–	–	–	·	·	·
OCCOCCn1c(C(CO)Nc2nc(-c3cccc(Br)c3)cs2)nc2ccccc21 (stereo unspecified)	–	–	–	–	–	–	·	–	7.5%
Cc1cc(OCc2ccc(F)cc2)nc(-c2ccccc2O)n1	–	–	–	–	–	–	·	·	·
CCN(CC)c1nc(N)nc(N(c2ccccc2)c2ccccc2)n1	–	–	–	–	–	–	·	·	·
O=[N+]([O-])c1ccc(N2CCN(c3nc(-c4ccc(Cl)cc4)cs3)CC2)cc1	–	–	–	–	–	–	·	·	·
O=C(CSc1nc2ccccc2[nH]1)Nc1nc(-c2ccc(Br)cc2)cs1	–	–	–	–	–	6.61	6.0%	–	–
O=C(/C=C/c1cccnc1)c1cc(F)ccc1O	–	–	–	–	–	4.99	22.0%	72.0%	–
Cn1nc(C(F)(F)F)c(-c2ccc(Br)cc2)c1NC(=O)c1cccnc1	–	–	–	–	–	–	·	·	·
CCN1CCOC(CC(=O)Nc2cccc([N+](=O)[O-])c2)C1=O (stereo unspecified)	–	–	–	–	–	–	·	·	·
COc1ccccc1CN(Cc1cc2cc(C)ccc2[nH]c1=O)Cc1nnnn1CC1CCCO1 (stereo unspecified)	–	–	–	–	–	–	·	·	·

Assay outcomes as filed in PubChem.
